# According to PMC6218153 (Journal of Alzheimer's Disease Reports, 2018):
# Where no end group is shown, it is not given here.
# Key:
# [1] = Metabolic stability in mouse plasma; assay type: in vitro ADME
# Summary of the method: (§1)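 Test compound (100 μM stock in methanol) added to 1 μM final in plasma or brain homogenate (1:3 brain:PBS, w/v) and incubated at room temperature. Sampled at 15 and 30 min and 1, 2 and 4 h; time-zero samples pre-quenched with methanol. Proteins were methanol-precipitated; supernatant evaporated, reconstituted in 0.1% formic acid and analysed by LC/MS/MS. Duplicates per time point; results expressed as % of time 0.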
# [2] = Metabolic stability in human plasma; assay type: in vitro ADME
# Summary of the method: as §1
# [3] = Metabolic stability in mouse brain homogenate; assay type: in vitro ADME
# Summary of the method: as §1
# [4] = Radiolabel distribution study of 3H-P8 after IV or IN delivery; assay type: in vivo; conditions: rat
# Summary of the method: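 Adult male SD rats (n = 6/route) were anaesthetised with ketamine/xylazine/acepromazine. They received 0.5 mg test compound plus 60 μCi tritiated label in 60 μL over 18 min, either by IV infusion or by IN drops to alternating nares every 2 min while supine. Blood was drawn 10 and 20 min after dosing ended. At 30 min: cardiac puncture, saline perfusion, then tissue scintillation counting. Concentrations were derived from DPM, tissue weight and specific activity; values beyond 2 SD were excluded as outliers.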
sequence,measurement,setting,value
"DEEEDEEL [P8, DEEEDEEL]",half-life,[1],> 4 h
same,"remaining at 2 h, 1 μM",[1],100%
same,half-life,[2],> 2 h
same,"remaining at 2 h, 1 μM",[2],63.1%
same,"remaining at 2 h, 1 μM",[3],49.2%
same,"improvement of brain targeting, IN compared to IV delivery",[4],approximately 4 fold
